An excerpt weighted towards active compounds, which were near 2.7% of everything screened.
RAM inhibit = inhibitors of the yeast RAM network, primary screen, dse1pr::URA3 reporter, 5-FOA selection. S. cerevisiae dse1pr::URA3 reporter, 5-FOA growth OD615, 2 d; analog-sensitive cbk1-as2 kinase mutant strain. 1.8% of 190,000 active. AID 868, 2007. inhibition, % at 50 µM;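 active = inhibition above a set limit, 3 SD over mean compound inhibition, cut at about 8.4% in these data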;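 also: 0% = DMSO-only wells with no growth and 100% = 10 µM 1-NA-PP1 full growth; inhibition rescues growth on 5-FOA so higher OD means more RAM inhibition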
Yeast life ext = compounds extending yeast replicative lifespan, primary screen, S. cerevisiae, OD615. S. cerevisiae growth with nicotinamide; deaD strain in restrictive glucose medium. 0.68% of 130,000 active. AID 775, 2007. inhibition of the nicotinamide effect, % at 10 µM;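 active = inhibition above a set limit, placed 3 SD over the median of all compounds, cut at about 26% in these data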;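 also: 0% = nicotinamide-treated wells and 100% = cells grown without nicotinamide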
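Assay system: DeaD-strain S. cerevisiae. Medium: CSMM-D glucose medium, restrictive. Reagent: nicotinamide, 1.5 mM, co-present with compound. Compound: 10 µM single point, 0.25% DMSO. Schedule: culture preincubation 4 h, compound exposure 48 h, both 30 °C. Detection: absorbance at 615 nm.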
SDO1 yeast rescue = growth rescue of sdo1-depleted yeast, primary screen, S. cerevisiae, bone marrow failure model | S. cerevisiae sdo1-depleted JHY4D growth rescue, OD600 30 h; hits give high values; pdr5 snq2 efflux-pump mutant strain | z-score at 10 µM | 0.21% of 140,000 active | AID 817, 2007;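 active = z-score above 3 at both the 24 hr and the 30 hr optical density reads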;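 also: z-score against mean and SD of all compound wells on the same plate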
BB579 growth dn = growth inhibitors of yeast BB579 in restrictive medium, primary screen, yeast lifespan-shortening project, S. cerevisiae; OD615, 48 h; 0.51% of 140,000 active; inhibition, % at 10 µM; AID 804, 2007;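 active = inhibition above a set limit, 3 SD over the mean compound inhibition, cut at about 44% in these data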
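Test system: Saccharomyces cerevisiae DeaD strain BB579, replicative lifespan model yeast | Buffer or medium: Restrictive CSMM-D medium | Doses: One dose, 10 µM compound with 0.25% DMSO | Incubation: 48 h exposure, 30 °C | Detection: Culture absorbance at 615 nm | Control set: Amphotericin B at 10 µg/mL as positive control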
The depositor's hits bear a star; · = not tested or not shown.

SMILES | RAM inhibit | Yeast life ext | SDO1 yeast rescue | BB579 growth dn
COc1ccc(C2=NC(c3ccccc3)CO2)cc1 (stereo not drawn) | -1 | 12 | -0.2 | -19
Cc1cccc(NC(=S)NCCSc2ccc(Cl)cc2)c1 | 8.6* | · | · | ·
CCNC(=S)N(CCN(C)C)Cc1cc2cc(OCC)ccc2[nH]c1=O | 1 | · | · | ·
O=C(CC1S/C(=N/N=C/c2c[nH]c3ccc(OCc4ccccc4)cc23)NC1=O)Nc1ccccc1 (stereo not drawn) | 3 | 0 | -0.13 | -22
CCCn1c(=O)c(C(=O)OCC)c(O)c2cc(Br)ccc21 | 9.8* | · | · | ·
O=C(CN(C1CCCCC1)S(=O)(=O)c1ccc(Br)cc1)NCc1ccncc1 | 0 | · | · | ·
OCCNC(=S)NCCc1ccccc1 | 0 | 3 | 0.98 | -20
CCCn1c(O)c(N=NC(=O)c2ccco2)c2ccccc21 | 1 | -2 | 1.9 | -2
CCCCCC1CCC(C(=O)O)CC1 (stereo not drawn) | 0 | -7 | -0.08 | 52*
COc1ccccc1NC(=O)Cn1nc(-c2ccncc2)nc1SCC(=O)NC1CCCC1 | -1 | · | · | ·
COC(=O)c1sc(-c2ccccc2)cc1NC(=O)c1ccc(OC)cc1 | 8.7* | -3 | -0.29 | -28
O=C1CC(N2CCN(c3nc4ccccc4s3)CC2)C(=O)N1Cc1cccs1 (stereo not drawn) | 0 | -26 | -2.8 | 98*
CN(CC(=O)Nc1ccc(Cl)c(Cl)c1)C(=O)/C=C/c1ccc(F)cc1 | 4 | -3 | -0.54 | 12
O=C(COc1ccccc1F)N1c2ccccc2CCc2ccccc21 | 3 | 1 | -0.79 | -6
C=CCn1c(SCC(=O)Nc2cc(OC)c(NC(=O)c3ccco3)cc2OC)nnc1-c1ccncc1 | 8.6* | · | 0.55 | -4
CCOC(=O)CSc1nc(N)c(C#N)c(-c2cccs2)c1C#N | 5 | -11 | -0.33 | -24
c1ccc(-c2ccc(-c3ccccn3)nn2)nc1 | -1 | -10 | -0.16 | 68*
CC(=O)C1=C(C)N(Cc2ccccc2)C(=O)N[C@@H]1c1cccc(C(F)(F)F)c1 | 1 | 29* | 0.67 | -27
CC(C)(c1ccccc1)c1ccc(OCCn2cnc3ccccc3c2=O)cc1 | 8.7* | 3 | -0.29 | -33
CC(C)c1ccc(OCC(=O)NC(=S)Nc2ccc3c4c(cccc24)CC3)cc1 | 9.1* | -15 | -1.1 | -35
Cc1ccccc1Nc1cc2ccccc2c(=O)[nH]1 | 0 | -10 | -0.6 | 19
CCOC(=O)c1nnc(-c2ccc(C)cc2)nc1Sc1cccc(Cl)c1 | 4 | 3 | -1.1 | -60
CCOC(=O)c1cc(CC)sc1/N=C/c1c(O)ccc2ccccc12 | 3 | 32* | -0.64 | -6
CCCc1cc(C(=O)Nc2cc(C)nn2-c2ccccc2)no1 | 5 | -7 | -0.2 | -52
Cc1cccc(NC(=S)NCC(C)CSc2ccc(Cl)cc2)c1 (stereo not drawn) | 8.9* | · | · | ·
SMILES | RAM inhibit | Yeast life ext | SDO1 yeast rescue | BB579 growth dn
COc1ccc(N2CCN(C(=S)Nc3cccc(C)c3C)CC2)cc1 | 10* | 4 | -0.52 | -74
CCc1ccccc1N/C(=N\S(=O)(=O)c1ccccc1)C(F)(F)F | 2 | 30* | 0.79 | -6
Cc1ccc(C(C[N+](=O)[O-])n2nc(C)cc2C)cc1 (stereo not drawn) | -1 | 19 | -2.5 | 47*
CCOC(=O)N1CCN(C(=O)c2cccn3c(=O)c4cc(Cl)ccc4nc23)CC1 | 6 | -18 | -0.45 | -18
O=[N+]([O-])c1cccc(N=NN(CCO)c2cccc([N+](=O)[O-])c2)c1 | 2 | -6 | -1.9 | -32
O=C(NCc1ccco1)c1ccc(N2CCCCC2)c([N+](=O)[O-])c1 | -1 | 3 | -0.86 | -36
CC(=O)c1cccc(NS(=O)(=O)c2ccc(N/C=C/C(=O)c3ccc(F)cc3)cc2)c1 | 9.6* | 7 | -0.7 | -25
COc1ccc(COc2cc(-c3cccc(OC)c3)nc3ccc(NC(=O)c4ccc(N(C)C)cc4)cc23)cc1 | 6 | 2 | -0.71 | -29
CCOc1ccc(NC(=O)c2ccccc2NS(=O)(=O)c2ccc(F)cc2)c([N+](=O)[O-])c1 | 10* | 10 | -0.73 | -42
COc1ccc(-c2cc(C(F)(F)F)nc(SCCC(=O)NCc3ccccc3)n2)cc1 | 9.6* | 1 | -0.32 | -28
NS(=O)(=O)c1ccc(Cc2ncc(C(F)(F)F)cc2Cl)s1 | 1 | 1 | 1.5 | -31

Screening results as filed in PubChem BioAssay.
